Among the data in ChEMBL document CHEMBL4513216, “Probing the Open Global Health Chemical Diversity Library for Multistage-Active Starting Points for Next-Generation Antimalarials” (ACS Infect Dis, 2020) are cytotoxicity values, retold here.

SMILES strings stand for the structures.

A short description of this series: Toxicity liver stage against HepG2, at 10uM. Format: cell-based. The arrangement: test concentration 10 uM, cell line HepG2-A16-CD81EGFP. To be noted: human, HepG2-A16-CD81EGFP cells; read-out: INHIBITION
Summed up:
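Uninfected HepG2-A16-CD81EGFP cells, 3 × 10^3 per well, 1536-well, plated on prespotted compound at 10 μM final, parasite-free screening media added to match infected plates; puromycin 10 μM positive, DMSO 0.5% negative; run in parallel with 48 h PbLuc assay at 37 °C, 5% CO2; viability by CellTiter-Glo luminescence, normalized to controls.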
In the case of `COc1ccccc1-n1c(C)cc(CNC(=O)NC(C)C)c1C`, the cytotoxicity at 10 µM is 3.49%. For `O=C(c1nc(Cc2c[nH]c3ccccc23)no1)N1CCCC1`, the cytotoxicity at 10 µM came out at 7.76%. With `Cn1c(C(F)(F)F)nn(CCNC(=O)CCc2ccccc2)c1=O` the figure was 10.7%; with `Cc1nc(C)n(CC2CN(S(C)(=O)=O)Cc3nccn3C2)n1` (stereo unspecified), -140%; with `COCCNC(=O)[C@H]1C[C@@H]2CCN(c3ncccn3)C[C@@H]2O1`, -0.785%.

With `Cc1ccc(N2CC[C@H]3OCC[C@@]3(C(=O)N3CCCO3)C2)nn1`, the cytotoxicity at 10 µM is -1.22%. Turning to `COCC1CN(Cc2cccc(C#N)c2)Cc2nccn2C1` (stereo unspecified), the cytotoxicity at 10 µM is -141%. With `COc1cccc2c1ccn2CCC(=O)N1CCC(C(=O)O)CC1`, the cytotoxicity at 10 µM amounted to 7.08%. Consider `COc1cc(CNc2ccccc2Cl)ccc1OCC(=O)O`, for which the cytotoxicity at 10 µM came to 6.15%.

On to `Cc1nc(NCCN2CCCC2=O)cc(C2CN(C(C)C)CCO2)n1` (stereo unspecified), for which the cytotoxicity at 10 µM amounted to 3.88%.

Turning to `Cc1cncc(C2CCN(Cc3ccc(S(C)(=O)=O)cc3)CC2)n1`, the cytotoxicity at 10 µM is -1.03%. The value for `Cc1nccn1[C@@H]1CC[C@@H](NC(=O)CCCn2cncn2)[C@H]1O` was 6.17%; that for `CC(=O)N1CCC2(CC1)CC(C(C)C)=NO2` was 8.74%. With `O=C(CCc1ccco1)NS(=O)(=O)N1CCOc2ccccc21` the figure was 6.07%; with `COc1ccccc1NC(=O)c1ccc(C)n1C`, 1.42%. With `Cc1cnn(CCNCC(=O)N2CCN(c3ncccn3)CC2)c1` the figure was -0.0264%; with `CC(Nc1ccc(C#N)cc1F)c1cccc(S(N)(=O)=O)c1` (stereo unspecified), -3.86%; with `Cc1cc(NC(=O)CNc2cccc(OC(F)F)c2C)n(C)n1`, 9.47%.

As for `N#Cc1ccc(NCCC(=O)N2CCCc3ccccc32)nc1`, the cytotoxicity at 10 µM was -1.33%. With `CCOc1cc(Cl)ccc1CNC(=O)N(C)CC(C)(C)O` the figure was -0.538%. With `O=C1CCN(C(=O)C2(c3ccc(F)cc3)CCCC2)CCN1` the figure was -8.27%. With `CCOCC(=O)NC1(c2nc(C)cs2)CCCC1` the figure was -12.7%; with `Cc1cccc(NC(=O)[C@@H]2CCCN2Cc2ccc(C#N)cc2F)n1`, -5.64%. In the case of `CN1CCC(N(Cc2ccccc2F)C(=O)NCc2ccncc2)CC1`, the cytotoxicity at 10 µM is -2.14%. The value for `CCC(CC)c1cc(CNC(=O)N2CCN(CC)CC2)on1` was -3.26%; that for `COc1ccccc1N1CCN(Cc2nc(C)c(C)o2)CC1` was 13.4%. With `Cc1nn(C)c(C)c1NC(=O)CNc1cccc(CC(F)(F)F)c1` the figure was -4.83%; with `Cc1nc(C)c(CN(C)C2CCN(C(=O)OC(C)(C)C)CC2)s1`, 3.51%; with `Cc1nn(C)c(C)c1CC(=O)NCc1ccnc(OC2CCCC2)c1`, -0.883%. For the compound `COc1ccc(CN2CCNC(=O)CC2)cc1SC(F)(F)F`, the cytotoxicity at 10 µM came out at 0.66%. `N#CCCN(Cc1ccco1)C(=O)Cc1ccc(-n2cnnn2)cc1`: the cytotoxicity at 10 µM was 3.23%. The value for `COCCC(Cc1cccc(Br)c1)C(N)=O` (stereo unspecified) was 8.42%. Turning to `CCc1sc(C(=O)Nc2cnn(CCN(C)C)c2)cc1C`, the cytotoxicity at 10 µM is 7.9%. The value for `Cc1nc(CN(C)C2CCN(Cc3cccc4cccnc34)C2)no1` (stereo unspecified) was -11.5%; that for `CC(CNCC1(S(C)(=O)=O)CCOCC1)c1ccc(F)cc1` (stereo unspecified) was -5.06%; that for `COc1c(C(=O)N2CCC(CSc3ccccc3)C2)c(C)nn1C` (stereo unspecified) was 25.6%.

For `Cc1ccsc1CNC(=O)c1ccc(N2CCNC2=O)cc1`, the cytotoxicity at 10 µM came out at 1.79%. With `Cc1nc(CN(C)C(=O)Nc2cnn(CC3CCCO3)c2)cs1` (stereo unspecified) the figure was 5.53%. `COc1ccc(C(=O)Nc2cnn(CC(=O)NC3CCCC3)c2)c(O)c1`: the cytotoxicity at 10 µM is -14.8%. With `CC(C)c1nnc2n1CC(CNCc1ccncc1)CC2` (stereo unspecified) the figure was -17.5%. The value for `O=C(O)c1cc2c(nc1-c1ccncc1)CCN(Cc1ccoc1)CC2` was -70.9%; that for `COCC(=O)N1CCCC2(CCN(c3cncnc3)C2=O)C1` (stereo unspecified) was -72.5%. Consider `c1cnc(NCC2Cn3nnc(-c4ccoc4)c3CO2)nc1` (stereo unspecified), for which the cytotoxicity at 10 µM was -76.1%. Consider `O=C(c1ccco1)N1CCn2cc(CN3CCCC3)nc2C1`, for which the cytotoxicity at 10 µM was -78.9%. Consider `NC(=O)N1CCC2(CC1)CN(c1ncccn1)CCO2`, for which the cytotoxicity at 10 µM is -75.1%. With `CCNC(=O)c1c2c(N3CCN(C)CC3)ncnc2n2ccccc12` the figure was -74.8%. Regarding `O=C(c1ccnnc1)N1CC[C@H]2C[C@H](c3ccncn3)O[C@@H]2C1`, the cytotoxicity at 10 µM is -71.8%. With `O=C(NCC1CC1)[C@H]1C[C@@H]2CCN(Cc3nccs3)C[C@@H]2O1` the figure was -1.7%. With `O=c1[nH][nH]cc1-c1ccnc(NCCN2CCCC2)n1` the figure was 2.89%; with `N[C@H]1CN(C(=O)Cc2ccc(CO)cc2)C[C@@H]1C1CC1`, -5.68%; with `Cc1nn(C)c2ncnc(N3CCCC(OCc4cccnc4)C3)c12` (stereo unspecified), 12.8%. With `COCCN1CC2(CCCN(C(=O)CCCc3cccs3)C2)CCC1=O` (stereo unspecified), the cytotoxicity at 10 µM was -8.5%. `CCCN1CCC=C(C2c3nc[nH]c3CCN2C(=O)c2ccco2)C1` (stereo unspecified): the cytotoxicity at 10 µM amounted to 1.33%.

On to `COCCN1CCC2(CCC1=O)CN(c1ccnc(SC)n1)CCN2C` (stereo unspecified), for which the cytotoxicity at 10 µM amounted to 2.41%. The value for `COc1ccc(N2CCN(CC[C@H](O)c3ccccc3)CC2=O)cc1` was 2.41%. As for `CCCn1cc(-c2cc(-c3cnc(OC)nc3)c(C#N)c(N)n2)c(C)n1`, the cytotoxicity at 10 µM stood at 2.89%. For the compound `OC1(CNCc2noc(Cc3ccccc3)n2)CNCCOC1` (stereo unspecified), the cytotoxicity at 10 µM was found to be 9.34%.

As to `O=C(NCc1sc2ccccc2c1Cl)c1cc2n(n1)CCNC2`, the cytotoxicity at 10 µM came out at 7.94%. With `CCOC(=O)CC1CCCCN1C(=O)c1cnc(C)cn1` (stereo unspecified) the figure was 0.957%. The value for `CC(=O)NCCNCC1(O)CCCN(CCC2CCCCC2)C1=O` (stereo unspecified) was 6.27%; that for `CSc1ccc(CCN2CCN([C@H]3CCCC[C@@H]3O)CC2)cc1` was -3.38%. The value for `CN(C)C(=O)NCC(=O)N(C)Cc1cc(-c2ccccc2)no1` was 1.14%; that for `OCC1COCCN(c2ncccc2C(F)(F)F)C1` (stereo unspecified) was -9.34%. For `CCc1ccc(OCC(=O)N2CCN(CC)CC2)cc1`, the cytotoxicity at 10 µM is 6.15%.

With `Cn1ccnc1C1c2nc[nH]c2CCN1Cc1cccnc1` (stereo unspecified), the cytotoxicity at 10 µM is 0.0371%. With `O=S1(=O)COCCN1Cc1ccc(Cl)c(F)c1` the figure was -11.6%; with `COc1cccn(CC(=O)N(C)CCOc2cc(C)cc(C)c2)c1=O`, -10.6%; with `CSc1ncccc1C(=O)N1CCC(c2nc3c(C)cccc3[nH]2)CC1`, -20%. With `CC(=O)N1CCc2c(nc(-c3ccncc3)nc2N(C)CC(O)CO)C1` (stereo unspecified) the figure was -13.1%; with `Cc1nccn1-c1cccc(C2CCCN2S(=O)(=O)c2cn(C)cn2)n1` (stereo unspecified), 7.99%.

As to `COc1c(C2CCCN2C(=O)c2scnc2C)c(C)nn1C` (stereo unspecified), the cytotoxicity at 10 µM was -1.49%. Turning to `Cc1ccc(OCC(=O)N2CCCC(n3nc(C)nc3C)C2)cc1` (stereo unspecified), the cytotoxicity at 10 µM is -10.1%. The value for `CCn1cnnc1CNC(=O)N1CCN(c2ccccc2Cl)CC1` was -0.502%; that for `c1cc(CN2CCOC(Cn3cccn3)C2)c2c(c1)OCCO2` (stereo unspecified) was -2.66%; that for `CCc1ccc(CNC(=O)NCc2nnc3n2CCC3)s1` was 2.12%.

Turning to `CCCc1n[nH]c(C2CN(C(=O)CCc3cscn3)CCO2)n1` (stereo unspecified), the cytotoxicity at 10 µM was -1.63%. The value for `Cc1cc(NC(=O)CN2CCn3c(nnc3C3CC3)C2)on1` was -9.92%; that for `COc1ccc(CN(C)C(=O)NCc2c(C)cc(C)[nH]c2=O)cc1` was -1.13%. With `CCN(CC)c1ccc(C(=O)N(C)Cc2c(C)noc2C)cn1` the figure was -5.38%; with `CNC(=O)c1cccc(NC(=O)Cn2nc(-c3cccs3)oc2=O)c1`, -8.28%; with `O=C(NCCNc1ncccn1)c1ccc(-c2ccco2)[nH]c1=O`, -3.29%. With `CCN(C(=O)c1ccc(-n2ncc(C#N)c2N)cc1)C1CCCC1` the figure was -13%; with `Cc1nn(C)c(N(C)C)c1CNC(C)COc1cccc(F)c1` (stereo unspecified), -4.96%; with `CCn1cc(NC(=O)NCC(O)CN2CCc3ccccc3C2)cn1` (stereo unspecified), -4.33%. For the compound `CC(=O)Nc1nc(C(=O)N2CCCC2Cn2cc(C)cn2)cs1` (stereo unspecified), the cytotoxicity at 10 µM was determined as 7.07%.

Regarding `Cc1n[nH]c(C2CN(C(=O)c3cnc[nH]3)CCO2)n1` (stereo unspecified), the cytotoxicity at 10 µM was -0.265%. The value for `c1cc(OCc2ccc3c(c2)OCCO3)ccc1CNC1CC1` was -0.73%; that for `Cc1ncsc1CN1C[C@H](C(=O)N2CCCO2)[C@@H]2CCO[C@@H]2C1` was -11.6%. The value for `COc1ccc(CNC(C)Cn2cccn2)c(OC)c1OC` (stereo unspecified) was -8.17%; that for `CN(C)C(=O)CO[C@H]1CN(Cc2ccc(F)cc2)[C@@H]2CCCO[C@H]12` was -22.3%; that for `Cc1ccc(CN2CC[C@H]3[C@H](CC(Cn4cccn4)N3C)C2)s1` (stereo partly specified) was 6.66%. With `CN(C)C(=O)[C@H]1C[C@H]2OCC[C@H]2N(Cc2ccc3ccccc3n2)C1` the figure was -55.9%; with `c1ccc(CN2CCc3ncnc(-c4cccnc4)c3CC2)nc1`, -75.7%. In the case of `Cc1ccc(N2CCO[C@H]3CN(Cc4nccs4)C[C@H]32)nn1`, the cytotoxicity at 10 µM was -94.7%. For `CCc1cc(NC2CCC(O)CC2)n2nc(C)c(C)c2n1` (stereo unspecified), the cytotoxicity at 10 µM is -6.86%.

For the compound `CCCn1nccc1NC(=O)CN1CCCC1c1cccn1C` (stereo unspecified), the cytotoxicity at 10 µM is -5.76%.
